TAAR1 ag: human TAAR1 agonists, primary screen, Fluo-8 calcium fluorescence, CHO RD-HGA16 cells | Trace amine-associated receptor 1 (Homo sapiens), Q96RJ0 | vehicle wells 0%, saturating PEA agonist 100% | activation, % at 3 µM | 360,000 compounds, 0.99% hits | AID 624467, 2012;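 active = activation above the mean activation of all test compounds in the run plus 3 SD, cut at about 38% in these data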
Target sequence (Q96RJ0 whole entry, looked up): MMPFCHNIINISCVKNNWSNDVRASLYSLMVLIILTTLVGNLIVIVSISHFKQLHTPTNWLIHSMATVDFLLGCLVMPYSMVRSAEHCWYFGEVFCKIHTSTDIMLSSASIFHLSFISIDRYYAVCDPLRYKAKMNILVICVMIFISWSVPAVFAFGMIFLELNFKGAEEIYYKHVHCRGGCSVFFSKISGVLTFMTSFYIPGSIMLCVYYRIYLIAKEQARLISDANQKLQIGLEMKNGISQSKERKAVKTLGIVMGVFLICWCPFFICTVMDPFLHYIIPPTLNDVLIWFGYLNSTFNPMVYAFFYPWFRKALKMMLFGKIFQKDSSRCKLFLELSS
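test system = CHO RD-HGA16 cells carrying human TAAR1 plus Gα16 | schedule = 17-24 h seeding, 75 min 37 °C dye, 30 min RT | compound dosing = 3 µM single concentration | control set = DMSO and PEA EC100 | replicates = n 1 | signal = Fluo-8 fluorescence, 5 s baseline then 140 s kinetic read | measure = percent activation vs PEA EC100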
CHRM1 antagonist: human M1 muscarinic receptor antagonists, primary screen, CHO-K1 cells, Fluo-8 calcium fluorescence, 1536-well. Muscarinic acetylcholine receptor M1 (Homo sapiens), P11229. CHO-K1 hM1, ACh EC80 antagonist. inhibition, % at 3 µM. 360,000 compounds, 1.3% hits;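 active = percent inhibition above its own plate's cutoff, namely the mean of that plate's compound wells plus 3 SD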;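 note: peak over basal fluorescence ratio during 140 s after agonist addition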
M1 ag: human M1 muscarinic receptor agonists, primary screen, Fluo-8 calcium fluorescence, CHO-K1 cells, HTS. Muscarinic acetylcholine receptor M1 (Homo sapiens), P11229. CHO-K1 hM1, agonist mode; 0% DMSO, 100% acetylcholine EC100. activation, % at 3 µM. 360,000 compounds, 0.33% hits. AID 588814, 2011;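 active = activation above the run's mean compound activation plus 3 SD, cut at about 16% in these data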;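 note: peak over basal fluorescence ratio within a 140 s kinetic read after compound addition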
CHRM1 PAM: human M1 muscarinic receptor positive allosteric modulators, primary screen, CHO-K1 cells, Fluo-8 calcium fluorescence, 1536-well. Muscarinic acetylcholine receptor M1 (Homo sapiens), P11229. activation, % at 3 µM. CHO-K1 hM1, ACh EC20; 0% = ACh EC20, 100% = maximal ACh. AID 588819, 2011. 360,000 compounds, 0.088% hits; in the data active = activation above about 19%, passing the limit was not always enough
TAAR1 antag: human TAAR1 antagonists, primary screen, Fluo-8 calcium fluorescence, CHO RD-HGA16 cells; antagonist; 360,000 compounds, 1.5% hits; inhibition, % at 3 µM; Trace amine-associated receptor 1 (Homo sapiens), Q96RJ0;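 active = inhibition above a per-plate cutoff, the mean inhibition of test compounds on that plate plus 3 SD, cut at about 49% in these data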
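Test system: RD-HGA16 CHO cells with stable hTAAR1 and Gα16 / Probe or stimulus: EC80 β-phenethylamine stimulus / Times: seeding 17-24 h prior, 75-min 37 °C, 30-min RT dye loading / Detection: Fluo-8 calcium-sensitive fluorescence / Read-out basis: % inhibition scaled between DMSO and EC80 PEA controls / Repeats: singlicate, one well per test compound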
m5-HT2A agonist: mouse Htr2a agonists via beta-arrestin recruitment, primary screen, cell-based, luminescence; 5-hydroxytryptamine receptor 2A (Mus musculus), P35363; CHO-K1 mHTR2A beta-arrestin complementation; percent of 30 µM serotonin response; activation, % at 7.6 µM; 360,000 compounds, 0.66% hits; AID 624169, 2012;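 active = activation above a run cutoff, the mean activation of all tested compounds plus 3 SD, cut at about 14% in these data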
Of the large screens only hits and unclear results are named; the others gave an inactive call. Compounds with a hit are over-represented: about 3.9% of the library has one in this group of screens.

Cc1ccc(O)c(CNCCNCc2cc(C)ccc2O)c1	none
CN(C)C1(CNC(=S)Nc2ccccc2C(F)(F)F)CCCCC1	M1 ag 50
COc1cccc(C(=O)/C=C/Nc2ccc(S(=O)(=O)Nc3cccc(C(C)=O)c3)cc2)c1	TAAR1 antag 55.7
CC(C)(C)Cc1c(-c2ccc(Cl)cc2)nc2ccc(Cl)cn12	CHRM1 antagonist 28
O=C(COC(=O)c1cc(Cl)nc(Cl)c1)NCc1ccc2c(c1)OCO2	none
CC(C)(C)Cc1c(-c2ccc(Br)cc2)nc2ccc(Cl)cn12	CHRM1 antagonist 26
O=C1CCc2cc(Br)ccc2O1	none
C[C@H](O)[C@@H]1C(=O)N2CCc3c([nH]c4cccc(-c5ccccc5)c34)[C@@H]2C[C@@H]1N(C)C(=O)c1ccco1	none (no result: CHRM1 antagonist, M1 ag, CHRM1 PAM, m5-HT2A agonist)
COC(=O)[C@@H](Cc1ccccc1)NC(=O)[C@H]1O[C@@H](n2cnc3c(=O)[nH]c(N)nc32)[C@H](O)[C@@H]1O	none (no result: CHRM1 antagonist, M1 ag, CHRM1 PAM, m5-HT2A agonist)
CCCCC1(C)OC(=O)C(=Cc2ccc(N(C)C)cc2)C(=O)O1 (stereo not drawn)	m5-HT2A agonist 20
CSc1c(CN2CCN(C)CC2)c2ccccc2n1C	none
C=CCC[C@@H](Cc1ccc(F)cc1)C(=O)OC[C@@H](Cc1c[nH]c2ccccc12)NC(=O)[C@@H](CC=C)CC(=O)NCCO	none
COc1cccc(NC(=O)C(c2ccccc2)N2CCN(CC(=O)N3CCOCC3)CC2)c1 (stereo not drawn)	none
Cc1ccccc1CN1CCC(CNC(=O)C2CCCN(c3ncnc4c3nc3n4CCCCC3)C2)CC1 (stereo not drawn)	CHRM1 antagonist 101.5
CC(=O)Nc1cc(-c2ccc(F)cc2)cn2c(-c3ccc(F)cc3)cnc12	none
Cc1ccc(C)[n+](CC(=O)c2ccc(-c3ccccc3)cc2)c1	CHRM1 antagonist 44
Cc1ccc(-n2nnnc2CNC(=O)c2ccc3c(c2)OCO3)cc1C	CHRM1 antagonist 63.2
O=C(C[n+]1cc(-c2ccc(Cl)cc2)n2c1CCC2)N1c2ccccc2Sc2ccccc21	CHRM1 antagonist 97
O=C(O)/C=C/c1ccc([N+](=O)[O-])o1	none
O=C(Nc1ccccn1)c1ccc2c(c1)S(=O)(=O)c1ccccc1C2=O	none
NNC(=O)c1ccccc1-n1cccc1	none
COCCNC(=O)Cc1c(C)c2c(cc(C)c3c(C(C)(C)C)coc32)oc1=O	none
CCc1ccc(OC(C)C(=O)N(Cc2ccccc2)C2CCS(=O)(=O)C2)cc1 (stereo not drawn)	none
COCCn1ccc2c(OCC(=O)Nc3cccc(NC(C)=O)c3)cccc2c1=O	none
CCOC(=O)N1CCN(C(=O)c2cc(Cl)c(Cl)cc2C(=O)O)CC1	M1 ag 32 (no result: TAAR1 ag, TAAR1 antag)
COc1ccc(CN2CCN(Cc3cccc(Oc4ccccc4)c3)CC2)c(OC)c1OC	CHRM1 antagonist 44
CN(C)S(=O)(=O)c1cccc(COC(=O)CN2C(=O)NC3(CCCC3)C2=O)c1	none
C[C@H]1CN([C@@H](C)CO)C(=O)CCCn2nncc2CO[C@@H]1CN(C)Cc1ccc(-c2ccccc2)cc1	CHRM1 antagonist 37.1
Nc1nnc(SCC(=O)OCC(=O)Nc2ccc(Br)cc2)s1	TAAR1 ag 44
CCN(CC)c1ccc2nc3ccccc3[n+](CC)c2c1	CHRM1 antagonist 69 (no result: TAAR1 ag, TAAR1 antag)
CC(=O)C1C(c2ccc(F)cc2)c2c(noc2C)CC1(C)O (stereo not drawn)	none
Cc1ccc(C(C)C)c(OCCNCCc2ccccc2)c1	TAAR1 ag 43.9, CHRM1 antagonist 29.8
CCOC(=O)c1nnn(-c2nonc2N)c1CN1CCc2ccccc2C1	TAAR1 ag 40.1
CN(CC(=O)Nc1cccc(F)c1)C(=O)c1cccc(S(=O)(=O)N2CC3(C)CC2CC(C)(C)C3)c1 (stereo not drawn)	none
N/C(=N\C(=S)Nc1ccc2c(c1)OCO2)c1ccccc1	none
COc1ccccc1CO/N=C/NC(=O)c1c(OC)ccnc1Oc1ccc(F)cc1	none
Cc1ccc(S(=O)(=O)C=CS(=O)(=O)c2ccc(C)cc2)cc1	TAAR1 antag 50
CCC[C@H]1CN(c2ccc(OC)cc2)C(=O)[C@@H]1CC(=O)NC	none
CCOC(=O)C1CCCN(C(=O)c2cc(COc3ccc(C)nc3)on2)C1 (stereo not drawn)	M1 ag 27
Cc1sc2ncnc(N3CCN(S(=O)(=O)c4ccc(C(C)(C)C)cc4)CC3)c2c1C	none
COc1ccc(CCN2C(=O)CCC2(C)c2nnnn2-c2ccc3c(c2)OCCO3)cc1OC (stereo not drawn)	none (no result: CHRM1 antagonist, M1 ag, CHRM1 PAM)
COC(=O)c1c(NC(=O)CN2C(=O)C(=O)N(C(C)C)C2=O)sc(C)c1C	none
CCCn1c(SCC(=O)N2N=C3/C(=C/c4ccc(OC)cc4)CCCC3C2c2ccc(OC)cc2)n[nH]c1=O (stereo not drawn)	TAAR1 ag 49, TAAR1 antag 50
CC1COC(Cn2c3ccccc3c3ccccc32)O1 (stereo not drawn)	none
Cc1cc(C)c(N(C(=O)CN2C(=O)c3ccccc3S2(=O)=O)C(C(=O)NCC2CCCO2)c2ccc(F)cc2)c(C)c1 (stereo not drawn)	TAAR1 antag 52
CCCCCCC[C@@H](C/C=C/CCC(=O)N(C)C/C(=C/Cl)C/C(=C\C(=O)N1C[C@H](O)CC1=O)OC)OC	TAAR1 antag 50
CCC(Oc1ccc(C)cc1)C(=O)Nc1ccc(S(=O)(=O)Nc2nccs2)cc1 (stereo not drawn)	M1 ag 19
CC(O)COc1ccc(/C(=N/O)c2ccccc2)cc1 (stereo not drawn)	TAAR1 ag 37.9
Cc1ccc2c(c1)-c1cc(C)ccc1C2=O	none
COc1cc(C(=O)O/N=C2\CCCc3c2ccc(OC)c3[N+](=O)[O-])cc(OC)c1OC	CHRM1 antagonist 24.9
O=[N+]([O-])c1cc2c(cc1C=Nc1ccccc1)OCO2	m5-HT2A agonist 15 (no result: TAAR1 ag, TAAR1 antag)
Cc1ccc(N(CC(=O)NCc2ccc(Cl)cc2)S(C)(=O)=O)cc1	none
NC(Cc1ccc(Cl)cc1)c1csc(Nc2ccc(C(F)(F)F)cn2)n1 (stereo not drawn)	TAAR1 ag 45
O=C(c1ccc2c(c1)OCO2)C1CCCN(Cc2c(F)ccc(F)c2F)C1 (stereo not drawn)	CHRM1 antagonist 88
CCN=C1NC(c2ccc(C(F)(F)F)cc2)C(C(=O)OC)=C(C)N1Cc1ccccc1C(F)(F)F (stereo not drawn)	none (no result: CHRM1 antagonist, M1 ag, CHRM1 PAM, m5-HT2A agonist)
Cc1ccc(-c2nnc(-c3cccc(NC(=O)c4cccs4)c3)o2)cc1	TAAR1 antag 52
COc1ccc(S(=O)(=O)Nc2ccccc2-c2nc3ccccc3[nH]c2=O)cc1	none
Cc1cc(C)c(C(=O)c2ccc(C(=O)N3CCCCC3)cc2)c(C)c1	M1 ag 36
CCOc1ccc(N(CC(=O)N2CCN(c3ccc(F)cc3)CC2)S(=O)(=O)c2c(C)noc2C)cc1	none
